Measurements taken from ChEMBL document CHEMBL1938375, “Design, synthesis and biological evaluation of pyrazole derivatives as potential multi-kinase inhibitors in hepatocellular carcinoma” (Eur J Med Chem, 2012).
Active and inactive are the calls of the source. No cut-off for these calls is given here.

How the values were obtained:
SNU-449 [1] = experiment: Cell cycle arrest in human SNU449 cells assessed as accumulation at G1 phase at 100 uM after 48 to 72 hrs using […]propidium iodide staining by flow cytometric analysis; type: functional, cell-based
SNU-449 [2] = experiment: Decrease of cyclin D1 level in human SNU449 cells at 50 uM after 72 hrs by Western blotting relative to beta-actin; type: functional
Method in brief: (§1)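 Western blots in SNU449 cells treated at a single intermediate level for 72 h, with DMSO as control. Blots probed cyclin D1, p21, p27 and p53. Band intensities were given as the ratio of protein to β-actin.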

SNU-449 [3] = experiment: Effect on p27 expression in human SNU449 cells at 50 uM after 72 hrs by Western blotting relative to beta-actin; type: functional; method in brief: as §1
SNU-449 [4] = experiment: Up-regulation of p21 expression in human SNU449 cells at 50 uM after 72 hrs by Western blotting relative to beta-actin; type: functional; method in brief: as §1
SNU-449 [5] = experiment: Up-regulation of p53 expression in human SNU449 cells at 50 uM after 72 hrs by Western blotting relative to beta-actin; type: functional; method in brief: as §1
SNU-449 [6] = experiment: Induction of apoptosis in human SNU449 cells at 50 to 100 uM after 72 hrs using annexin V/propidium iodide staining by flow cytometric analysis; type: functional, cell-based
Method in brief: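 SNU449 cells were treated at two compound levels for 72 h, with DMSO as control. Apoptosis was detected by Annexin V/propidium iodide staining and flow cytometry, following the kit instructions. Values are averages ± SD.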

SNU-449 [7] = experiment: Cytotoxicity against human SNU449 cells at 50 uM after 48 hrs; type: functional, cell-based
Method in brief: (§2)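 Trypan blue exclusion counts on SNU449 cells grown in RPMI 1640 with 10% FBS and antibiotics. Compounds came from 10 mM DMSO stocks, diluted and tested at 50, 100 and 150 for 48 and 72 h in triplicate, with DMSO as control. Viable cells were counted in a Burker chamber. IC50 was derived from percentage viable cells relative to control.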

SNU-449 [8] = experiment: Cytotoxicity against human SNU449 cells at 50 uM after 72 hrs; type: functional, cell-based; method in brief: as §2
SNU-449 [9] = experiment: Cytotoxicity against human SNU449 cells after 48 hrs; type: functional, cell-based; settings: SNU-449, 48 h; method in brief: as §2
SNU-449 [10] = experiment: Cytotoxicity against human SNU449 cells after 72 hrs; type: functional, cell-based; settings: SNU-449, 72 h; method in brief: as §2
[11] = target: RAC-alpha serine/threonine-protein kinase (Homo sapiens) (UniProt P31749); experiment: Inhibition of AKT phosphorylation in human SNU449 cells at 25 uM after 48 hrs by Western blotting relative to beta-actin; type: cell-based; settings: SNU-449
Method in brief: (§3)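 Western blot for P-AKT in SNU449 cells treated at 25, 50 and 100 for 48 h and 72 h, with DMSO-treated cells as control. Bands were quantified as the P-AKT to β-actin ratio.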

[12] = target: RAC-alpha serine/threonine-protein kinase (Homo sapiens) (UniProt P31749); experiment: Inhibition of AKT phosphorylation in human SNU449 cells at 50 uM after 48 hrs by Western blotting relative to beta-actin; type: cell-based; settings: SNU-449; method in brief: as §3
[13] = target: RAC-alpha serine/threonine-protein kinase (Homo sapiens) (UniProt P31749); experiment: Inhibition of AKT phosphorylation in human SNU449 cells at 100 uM after 48 hrs by Western blotting relative to beta-actin; type: cell-based; settings: SNU-449; method in brief: as §3
[14] = target: RAC-alpha serine/threonine-protein kinase (Homo sapiens) (UniProt P31749); experiment: Inhibition of AKT phosphorylation in human SNU449 cells at 25 uM after 72 hrs by Western blotting relative to beta-actin; type: cell-based; settings: SNU-449; method in brief: as §3
[15] = target: RAC-alpha serine/threonine-protein kinase (Homo sapiens) (UniProt P31749); experiment: Inhibition of AKT phosphorylation in human SNU449 cells at 50 uM after 72 hrs by Western blotting relative to beta-actin; type: cell-based; settings: SNU-449; method in brief: as §3
[16] = target: RAC-alpha serine/threonine-protein kinase (Homo sapiens) (UniProt P31749); experiment: Inhibition of AKT phosphorylation in human SNU449 cells at 100 uM after 72 hrs by Western blotting relative to beta-actin; type: cell-based; settings: SNU-449; method in brief: as §3
[17] = target: RAC-alpha serine/threonine-protein kinase (Homo sapiens) (UniProt P31749); experiment: Inhibition of AKT in human SNU449 cells assessed as phosphorylated RpS6 level at 50 uM after 48 hrs by Western blotting relative to beta-actin; type: cell-based; settings: SNU-449
Method in brief: (§4)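 Western blots in SNU449 cells treated at a single intermediate level for 48 and 72 h, with DMSO as control. Blots probed P-ERK1/2, P-GSK-3β (Ser-9) and P-RpS6. Band intensities were given as the ratio of phosphoprotein to β-actin.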

[18] = target: RAC-alpha serine/threonine-protein kinase (Homo sapiens) (UniProt P31749); experiment: Inhibition of AKT in human SNU449 cells assessed as phosphorylated RpS6 level at 50 uM after 72 hrs by Western blotting relative to beta-actin; type: cell-based; settings: SNU-449; method in brief: as §4
[19] = target: RAC-alpha serine/threonine-protein kinase (Homo sapiens) (UniProt P31749); experiment: Inhibition of AKT in human SNU449 cells assessed as phosphorylated GSK3-beta level at 50 uM after 48 hrs by Western blotting relative to beta-actin; type: cell-based; settings: SNU-449; method in brief: as §4
[20] = target: RAC-alpha serine/threonine-protein kinase (Homo sapiens) (UniProt P31749); experiment: Inhibition of AKT in human SNU449 cells assessed as phosphorylated GSK3-beta level at 50 uM after 72 hrs by Western blotting relative to beta-actin; type: cell-based; settings: SNU-449; method in brief: as §4
[21] = target: RAC-alpha serine/threonine-protein kinase (Homo sapiens) (UniProt P31749); experiment: Inhibition of AKT in human SNU449 cells assessed as phosphorylated […] level at 50 uM after 72 hrs by Western blotting relative to beta-actin; type: cell-based; settings: SNU-449
[22] = target: RAC-alpha serine/threonine-protein kinase (Homo sapiens) (UniProt P31749); experiment: Inhibition of AKT in human SNU449 cells assessed as phosphorylated ERK1/2 level at 50 uM after 48 hrs by Western blotting relative to beta-actin; type: cell-based; settings: SNU-449; method in brief: as §4
[23] = target: RAC-alpha serine/threonine-protein kinase (Homo sapiens) (UniProt P31749); experiment: Inhibition of AKT in human SNU449 cells assessed as phosphorylated ERK1/2 level at 50 uM after 72 hrs by Western blotting relative to beta-actin; type: cell-based; settings: SNU-449; method in brief: as §4
SNU-449 [24] = experiment: Cell cycle arrest in human SNU449 cells assessed as accumulation at G1 phase at 25 uM after 48 to 72 hrs using […]propidium iodide staining by flow cytometric analysis; type: functional, cell-based
[25] = target: RAC-alpha serine/threonine-protein kinase (Homo sapiens) (UniProt P31749); experiment: Inhibition of AKT in human SNU449 cells assessed as beta-catenin level at 50 uM after 48 hrs by Western blotting relative to beta-actin; settings: SNU-449
[26] = target: RAC-alpha serine/threonine-protein kinase (Homo sapiens) (UniProt P31749); experiment: Inhibition of AKT in human SNU449 cells assessed as total MDM2 protein level at 50 uM after 72 hrs by Western blotting relative to beta-actin; settings: SNU-449
[27] = target: RAC-alpha serine/threonine-protein kinase (Homo sapiens) (UniProt P31749); experiment: Inhibition of AKT in human SNU449 cells assessed as phosphorylated MDM2 level at 50 uM after 72 hrs by Western blotting relative to beta-actin; settings: SNU-449
SNU-449 [28] = experiment: Cell cycle arrest in human SNU449 cells assessed as decrease in S phase at 100 uM after 48 to 72 hrs using […]propidium iodide staining by flow cytometric analysis
SNU-449 [29] = experiment: Cell cycle arrest in human SNU449 cells assessed as accumulation at G1 phase at 50 uM after 72 hrs using […]propidium iodide staining by flow cytometric analysis; type: functional, cell-based

RAC-alpha serine/threonine-protein kinase (Homo sapiens), sequence (P31749 whole entry): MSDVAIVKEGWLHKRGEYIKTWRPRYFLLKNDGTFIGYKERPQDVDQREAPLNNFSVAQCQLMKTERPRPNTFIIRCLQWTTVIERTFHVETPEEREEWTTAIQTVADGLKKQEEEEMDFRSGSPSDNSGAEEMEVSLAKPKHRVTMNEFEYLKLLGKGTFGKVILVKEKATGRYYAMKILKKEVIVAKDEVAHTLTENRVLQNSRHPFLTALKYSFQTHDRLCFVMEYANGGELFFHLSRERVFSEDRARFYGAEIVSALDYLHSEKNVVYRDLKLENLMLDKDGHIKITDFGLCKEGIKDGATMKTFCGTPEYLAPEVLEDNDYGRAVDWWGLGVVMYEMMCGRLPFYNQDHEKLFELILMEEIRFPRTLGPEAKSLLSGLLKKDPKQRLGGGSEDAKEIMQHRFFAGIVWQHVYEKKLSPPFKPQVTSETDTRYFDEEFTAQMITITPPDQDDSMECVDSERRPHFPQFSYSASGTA

| SMILES | Activity (SNU-449 [1]) | Ratio (SNU-449 [2]) | Ratio (SNU-449 [3]) | Ratio (SNU-449 [4]) | Ratio (SNU-449 [5]) | Activity (SNU-449 [6]) | Activity (SNU-449 [7]) | Activity (SNU-449 [8]) | IC50 (SNU-449 [9]) | IC50 (SNU-449 [10]) | Ratio [11] | Ratio [12] | Ratio [13] | Ratio [14] | Ratio [15] | Ratio [16] | Ratio [17] | Ratio [18] | Ratio [19] | Ratio [20] | further results |
| --- | --- | --- | --- | --- | --- | --- | --- | --- | --- | --- | --- | --- | --- | --- | --- | --- | --- | --- | --- | --- | --- |
| Cc1cccc(-c2cc(C(=O)Nc3ccc(N)cc3)n(-c3ccc(N)cc3)n2)c1C | Active | 0.39 | 0.95 | 4.6 | 1.4 | Active | Active | Active | < 100 µM | < 50 µM | 1.2 | 0.26 | 0.07 | 2.2 | 0.32 | 0.5 | 0.5 | 0.29 | 0.18 | 0.93 | Ratio [21]: 0.75; Ratio [22]: 1.5; Ratio [23]: 1.1; Activity (SNU-449 [24]): Active; Ratio [25]: 0.57; Ratio [26]: 1.3; Ratio [27]: 0.4; Activity (SNU-449 [28]): Active |
| Cc1cccc(NC(=O)c2cc(C(=O)Nc3ccc(N)cc3)n(-c3ccc(N)cc3)n2)c1C | Active | 0.67 | 1.2 | 4.6 | 1.3 | Active | Active | Active | 150 µM | 50 µM | 1.1 | 0.58 | 0.39 | 1.9 | 0.53 | 0.64 | 0.64 | 0.49 | 0.48 | 0.6 | Ratio [21]: 0.46; Ratio [22]: 2; Ratio [23]: 0.91; Activity (SNU-449 [29]): Active; Ratio [25]: 0.41; Ratio [26]: 1.4; Ratio [27]: 0.65; Activity (SNU-449 [28]): Active |
